Results from the RNAGym collection of RNA variant scans (doi:10.1101/gad.245936.114).
Variants at the floor of the assay were thinned out.

B1: tRNA (parent)
chain: CUCUCGGUAGCCAAGUUGGUUUAAGGCGCAAGACUUUAAUUUAUCACUACGAAAUCUUGAGAUCGGGCGUUCGACUCGCCCCCGGGAGAUUUUUUCCUCGAGCAA

Variants of: B1
Assay: nonsense suppression (GFP-seq) (ratio to wild type); higher = more function; SUP4oc tRNA, yeast GFP reporter sort-seq
How it was run: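 To measure nonsense suppression, tRNA variants from a library carrying ~3% random mutations were integrated into the yeast genome alongside RFP and a GFP ochre reporter under galactose control. Growth took place in raffinose/galactose medium supplemented with 80 mg/L adenine, followed by sorting into GFP/RFP bins and Illumina sequencing of each bin (phred ≥30). For each variant with ≥100 reads and ≥30 cells, the bin median GFP/RFP values were weighted by its estimated cell share per bin and referenced to the unmutated parent tRNA.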

| Variant | nonsense suppression |
| --- | --- |
| C3U U20A G26A | ≤ 0.026 |
| C3A C12G G18U U20G G61U U70G C75G | ≤ 0.026 |
| U2C U20C A24U | ≤ 0.026 |
| C3G A14U G18U | ≤ 0.026 |
| C3U U4C | 0.859 |
| U2G U58G C83G | ≤ 0.026 |
| U4C C34G | 0.0649 |
| U4C C34A | 0.0274 |
| U4C C34G C82U | 0.179 |
| C3U G6U | 0.0343 |
| U4A C11U C34U | ≤ 0.026 |
| C3U G7A U17G | ≤ 0.026 |
| C3G C11A C81G | ≤ 0.026 |
| U4C A13G C29U | 0.221 |
| C3U G78C A89U | ≤ 0.026 |
| C3U A31U | ≤ 0.026 |
| C3U A31G | 0.0805 |
| U2C G86A | ≤ 0.026 |
| U4A C5A | 0.0374 |
| C3A C5G U57C U70A C80A | ≤ 0.026 |
| U4C A31U | 1.04 |
| U4C A23U A54G G59U G67C | ≤ 0.026 |
| U2C G19C U35A | ≤ 0.026 |
| U4C A13U G78A | 0.424 |

| Variant | nonsense suppression |
| --- | --- |
| C3A A23G G25U C72A | ≤ 0.026 |
| C3U U35G G61A | ≤ 0.026 |
| U4A A14U | 0.0276 |
| U4A A14G | 0.0942 |
| U2G C11U U55G A60U C82G G86C G88U | ≤ 0.026 |
| C3G G61C | 0.0292 |
| C3G U8G | ≤ 0.026 |
| C3G A31C C68G C77U | ≤ 0.026 |
| C3A G18C G86A | ≤ 0.026 |
| U2C U55A | ≤ 0.026 |
| U2C A23G A62C G67A | ≤ 0.026 |
| U4A A13U | 0.18 |
| U4A A13C | 0.294 |
| U2G G32C | ≤ 0.026 |
| C3A U20C U55C | ≤ 0.026 |
| U4A A30G | 0.0267 |
| C3A C29G A60C C81G | ≤ 0.026 |
| U2C C5A C75U C83A | ≤ 0.026 |
| U2C A24G A31C A60C C82A G85C | ≤ 0.026 |
| C3U A54C | 0.079 |
| U2G G6C A89C | ≤ 0.026 |
| C3U C27G | 0.0543 |
| U2C G6U C29U | ≤ 0.026 |
| U4A C12U | ≤ 0.026 |

| Variant | nonsense suppression |
| --- | --- |
| U4C A9C G84A | 0.0602 |
| C3U U20G | 0.194 |
| C3U U21C G61A | 0.206 |
| C3U G85A | 0.528 |
| U2G G6C G18A G67C G86A A87U | ≤ 0.026 |
| U2G G6C G18A G67C G86A A87G | ≤ 0.026 |
| C3U U8G A54U U58G C83U | ≤ 0.026 |
| C3A A23C G26A U58A G78C | ≤ 0.026 |
| C3U U8C | 0.0916 |
| C3G C27U U57C G59A G61A | ≤ 0.026 |
| C3A C29A A54U | ≤ 0.026 |
| U2C U63G G73A | ≤ 0.026 |
| U2C C75U | 0.206 |
| C3A G67U | ≤ 0.026 |
| C3G A33U C34U A62G G67C | ≤ 0.026 |
| U4A A13C U70C C82U | ≤ 0.026 |
| U2G C77G | ≤ 0.026 |
| U2G C77U | ≤ 0.026 |
| U4A A31U | 0.0312 |
| C3G A30G C34G U55G G69C C79A | ≤ 0.026 |
| U4C C29U | 1.03 |
| U4C C29A | 1.11 |
| U4A C11U | 0.0306 |
| C3G G85U | 0.0369 |

| Variant | nonsense suppression |
| --- | --- |
| U4C G61U C79G A89G | ≤ 0.026 |
| C3U A9U A30G A54U G67A | ≤ 0.026 |
| C3U C75U | 0.539 |
| C3A G6A U71G | ≤ 0.026 |
| C3G G28A U55C G86U G88U | ≤ 0.026 |
| U2G U55G | ≤ 0.026 |
| U2G U55C | 0.053 |
| C3U C12G | ≤ 0.026 |
| C3U C12U | 0.039 |
| C3A G65A C68U G86U | ≤ 0.026 |
| C3U C81U | 0.0941 |
| C3U G6C A9U A13G A23G A60G G69C | ≤ 0.026 |
| U2G A9U | 0.0677 |
| U2G C3U C27G G66A U70C | ≤ 0.026 |
| C3U A89C | 0.0874 |
| U2G G28U U35C | ≤ 0.026 |
| U2C U57A | 0.0292 |
| U4C A14G G61A U71A | ≤ 0.026 |
| C3G A54C | 0.0677 |
| U2C C12G | ≤ 0.026 |
| C3A U58G U76A | ≤ 0.026 |
| C3U C80U | 0.0737 |
| C3U | 0.739 |
| C3A G25C U63A | ≤ 0.026 |

| Variant | nonsense suppression |
| --- | --- |
| U2G A23G G66A | ≤ 0.026 |
| C3A G28A G73A A74G | ≤ 0.026 |
| U4A U16G | 0.247 |
| U4A U16A | 0.215 |
| U4C A13C A24U | 0.488 |
| U2G C11A A74C G84C | ≤ 0.026 |
| U4C G15A | 0.746 |
| C3U G73A | 0.0656 |
| U4C A54C | 1.01 |
| U2C A31G | 0.0356 |
| U4C A33G | 0.0434 |
| U4A A23G | 0.288 |
| U4C G15A U21A | 0.214 |
| C3U U21A | 0.196 |
| C3U U21G | 0.137 |
| C3G A23G C27U C81A C83A G86A | ≤ 0.026 |
| C3U C72G | ≤ 0.026 |
| C3U G10C A23U C83G G85A A89U | ≤ 0.026 |
| U4A U76A | 0.0437 |
| C3U U8G U58G C80A C82G G86C | ≤ 0.026 |
| U2C A30U A31G A62G G67A G86C | ≤ 0.026 |
| U2C A89U | ≤ 0.026 |
| U4C C83U | 1.17 |
| C3U U17A | 0.194 |

| Variant | nonsense suppression |
| --- | --- |
| U2G G78U | 0.0774 |
| U4A A54U | 0.191 |
| U4A G18A C77A | ≤ 0.026 |
| C3U G6U U22G C81G | ≤ 0.026 |
| U4C A60C | 1.04 |
| C3U A23U A30C | ≤ 0.026 |
| U2C U4C | 1.01 |
| U2C U4G | 0.0326 |
| U2G C12A | ≤ 0.026 |
| U4A U20C A31U U71G C80A | ≤ 0.026 |
| U4A A13C C83U G84C | ≤ 0.026 |
| U2C G18C G25U A54C U57C G61U U70G | ≤ 0.026 |
| U4A U57A | ≤ 0.026 |
| U4A G10A U21G G28C | ≤ 0.026 |
| U4A G85A | 0.0324 |
| C3A A9G C64G | ≤ 0.026 |
| C3G G59A G78U A87U | ≤ 0.026 |
| U4C C80U | 0.651 |
| C3U G10C U17G U22A G25C | ≤ 0.026 |
| U4A U17A U22C | 0.0499 |
| U2C G78A | 0.0386 |
| U4C C12U | 0.745 |
| C3A U4A A62G | ≤ 0.026 |
| U4C C11U | 0.109 |

| Variant | nonsense suppression |
| --- | --- |
| U4C G25C | 0.723 |
| U4C G25A | 0.162 |
| U4C A9G | 0.391 |
| U4C A9C | 1.02 |
| U4C A9U | 1.07 |
| U4C A62U | 0.272 |
| C3U U16G | 0.22 |
| C3U U16A | 0.16 |
| U2C C68U A87G | 1.13 |
| U2G C27U A30G C79U C83A | ≤ 0.026 |
| U4C G7U U8C G69C | ≤ 0.026 |
| U4C C27U | 0.792 |
| C3U A24C | 0.0575 |
| U4A U17A | 0.174 |
| U4A G7U U76A | ≤ 0.026 |
| U2C C3U C12U G15A | ≤ 0.026 |
| U4C A9G A13G U76C | 0.202 |
| U2C U55C U58G | ≤ 0.026 |
| C3U C34U | ≤ 0.026 |
| U2G U20A U63C U76C | ≤ 0.026 |
| U4A U20A | 0.072 |
| U2C U21C U57G | ≤ 0.026 |
| U4A G19U | ≤ 0.026 |
